The record followed here is ChEMBL document CHEMBL4725448, “Substituted Azabicyclo[2.2.1]heptanes as Selective Orexin-1 Antagonists: Discovery of JNJ-54717793” (ACS Med Chem Lett, 2020).

In one data set the target is T1, Orexin receptor type 2 (Homo sapiens, UniProt O43614).
T1 sequence (O43614 whole entry): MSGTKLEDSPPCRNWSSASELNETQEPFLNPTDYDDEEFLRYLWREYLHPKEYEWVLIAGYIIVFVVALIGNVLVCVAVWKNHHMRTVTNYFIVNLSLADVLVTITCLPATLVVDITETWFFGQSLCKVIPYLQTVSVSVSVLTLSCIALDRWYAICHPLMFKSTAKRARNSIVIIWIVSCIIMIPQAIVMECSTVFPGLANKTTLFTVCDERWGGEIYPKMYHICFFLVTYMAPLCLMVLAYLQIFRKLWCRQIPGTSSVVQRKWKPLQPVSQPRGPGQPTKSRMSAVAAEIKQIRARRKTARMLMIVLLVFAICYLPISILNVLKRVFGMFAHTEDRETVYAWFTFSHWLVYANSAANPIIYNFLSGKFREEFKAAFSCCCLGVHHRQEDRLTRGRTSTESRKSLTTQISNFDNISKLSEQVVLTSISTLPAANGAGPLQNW
Description: Binding affinity to human OX2R.

Data set [1] deals with T2, Orexin/Hypocretin receptor type 1 (Homo sapiens, UniProt O43613).
T2 sequence (O43613 whole entry): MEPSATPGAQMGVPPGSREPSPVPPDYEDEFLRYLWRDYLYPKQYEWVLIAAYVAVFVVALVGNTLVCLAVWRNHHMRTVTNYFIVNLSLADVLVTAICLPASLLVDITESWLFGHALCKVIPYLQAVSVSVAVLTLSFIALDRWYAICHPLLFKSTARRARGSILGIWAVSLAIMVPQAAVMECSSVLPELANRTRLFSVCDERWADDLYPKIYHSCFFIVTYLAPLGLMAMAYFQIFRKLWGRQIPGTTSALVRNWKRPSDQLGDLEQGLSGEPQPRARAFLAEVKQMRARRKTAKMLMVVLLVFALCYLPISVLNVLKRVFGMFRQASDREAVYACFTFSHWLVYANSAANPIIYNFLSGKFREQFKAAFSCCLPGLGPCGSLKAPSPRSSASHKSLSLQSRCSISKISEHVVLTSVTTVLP
Description: Binding affinity to human […].

Data set [2] in a line: Stability in rat liver microsomes assessed as extraction ratio. It is filed as ADME, Microsome. The settings on record: read-out: ERH. The gist of the method: (§1)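 Metabolic stability in human or rat liver microsomes, expressed as extraction ratios.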
Data set [3] can be described thus: Stability in human liver microsomes assessed as extraction ratio. Format: ADME, Microsome. The following applies: read-out: ERH. The gist of the method:
as §1
In general terms: Microsomes from liver hold many membrane-bound enzymes, among them those of drug oxidation.

Data set [4] in a line: Ex vivo receptor occupancy at OX1R in Sprague-Dawley rat brain tenia tecta using [3H]SB-674042 labelling at 10 mg/kg, po measured after 2 hrs by autoradiography. It is filed as functional. The gist of the method:
(§2)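 Rats received a single oral dose, and OX1R occupancy was measured by ex vivo binding autoradiography in brain tenia tecta sections at 0.5, 2 and 6 h after dosing. Occupancy is expressed as percent. Brain and plasma drug levels (ng/mL) were also sampled at the 0.5 h time point.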

Data set [5] in a line: Ex vivo receptor occupancy at OX1R in Sprague-Dawley rat brain tenia tecta using [3H]SB-674042 labelling at 10 mg/kg, po measured after 6 hrs by autoradiography. Format: functional. The method, boiled down: as §2
The nature of data set [6]: Drug concentration in Sprague-Dawley rat brain at 10 mg/kg, po after 0.5 hrs by LC-MS/MS analysis. It is filed as ADME, organism-based. The settings on record: read-out: Ct. The method, boiled down: (§3)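 Brain and plasma levels (ng/mL) sampled 0.5 h after oral dosing at 10 or 30 mg/kg, alongside the ex vivo tenia tecta occupancy study.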
The nature of data set [7]: Drug concentration in Sprague-Dawley rat plasma at 10 mg/kg, po after 0.5 hrs by LC-MS/MS analysis. It is filed as ADME, organism-based. The gist of the method: as §3
Data set [8] in a line: Ex vivo receptor occupancy at OX1R in Sprague-Dawley rat brain tenia tecta using [3H]SB-674042 labelling at 10 mg/kg, po measured after 0.5 hrs by autoradiography. It is filed as functional. The method, boiled down:
as §2

The nature of data set [9]: Ex vivo receptor occupancy at OX1R in Sprague-Dawley rat brain tenia tecta using [3H]SB-674042 labelling at 30 mg/kg, po measured after 2 hrs by autoradiography. Format: functional. The gist of the method:
(§4)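 Ex vivo OX1R binding autoradiography in rat tenia tecta after a 30 mg/kg po dose; percent occupancy read at 0.5 and 2 h.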

Data set [10] is described as follows: Drug concentration in Sprague-Dawley rat plasma at 30 mg/kg, po after 0.5 hrs by LC-MS/MS analysis. It is filed as ADME, organism-based. The method, boiled down: as §3
Data set [11] in a line: Drug concentration in Sprague-Dawley rat brain at 30 mg/kg, po after 0.5 hrs by LC-MS/MS analysis. Format: ADME, organism-based. The following applies: read-out: Ct. The method, boiled down: as §3
The nature of data set [12]: Ex vivo receptor occupancy at OX1R in Sprague-Dawley rat brain tenia tecta using [3H]SB-674042 labelling at 30 mg/kg, po measured after 0.5 hrs by autoradiography. Format: functional. The method, boiled down: as §4

As usually defined, the Ki is the dissociation constant of the complex between target and ligand, obtained from inhibition or displacement. With `O=C(c1cccc(F)c1-c1ncccn1)N1C2CCC1C(Oc1cnc(C(F)(F)F)cn1)C2` (racemic), the inhibition constant (Ki) on Orexin receptor type 2 is 5500 nM; in data set [1] it was 100 nM.

With `Cc1ccc(-n2nccn2)c(C(=O)N2C3CCC2C(COc2ccc(C(F)(F)F)cn2)C3)n1` (racemic), the Ki turned out to be 420 nM on Orexin receptor type 2 and 500 nM in data set [1].

On to `O=C(c1cccc(F)c1-c1ncccn1)N1C2CCC1C(Oc1ccc(C(F)(F)F)cn1)C2` (racemic), for which the figures for the Ki (at Orexin receptor type 2; in [1]) were above 10000 nM and 130 nM, respectively.

Take `O=C(c1cc(F)ccc1-c1ncccn1)N1[C@@H]2CC[C@H]1[C@H](Nc1cnc(C(F)(F)F)cn1)C2`: the Ki on Orexin receptor type 2 stood at 730 nM; in data set [1] it was 65 nM.

With `O=C(c1cccc(F)c1-c1ncccn1)N1[C@@H]2CC[C@H]1[C@H](Nc1ncc(C(F)(F)F)cc1Cl)C2`, the hepatic extraction ratio worked out at 0.83 in data set [2] and 0.61 in [3]. Besides, the inhibition constant (Ki) on Orexin receptor type 2 worked out at 540 nM; in [1] it was 14 nM.

With `Cc1ccc(-c2ncccn2)c(C(=O)N2C3CCC2C(COc2ccc(F)cn2)C3)c1` (racemic), the hepatic extraction ratio in data set [2] is 0.89; in [3], 0.91. The inhibition constant Ki worked out at 40 nM on Orexin receptor type 2 and 8.7 nM in data set [1].

Consider `O=C(c1cc(F)ccc1-c1ncccn1)N1C2CCC1C(COc1ccc(F)cn1)C2` (racemic), for which the figures for the hepatic extraction ratio in data set [2] and in data set [3] were 0.76 and 0.81, respectively. Moreover, the Ki came to 160 nM on Orexin receptor type 2 and 41 nM in [1].

Regarding `O=C(c1cccc(F)c1-c1ncccn1)N1[C@@H]2CC[C@H]1[C@H](Nc1ccc(C(F)(F)F)cn1)C2`, the hepatic extraction ratio was 0.82 in data set [2] and 0.75 in [3]. In addition, the Activity in data set [4] is listed as 69%; in data set [5], 21%; in data set [8] it was 70%. The concentration at 0.5 h in data set [6] was 72 ng/mL; in data set [7], 586 ng/mL.

As to `O=C(c1ccc(F)cc1-c1ncccn1)N1[C@@H]2CC[C@H]1[C@H](Nc1cnc(C(F)(F)F)cn1)C2`, the hepatic extraction ratio in data set [2] came to 0.76; in data set [3] it was 0.81. Moreover, the Activity is reported as 17% in [9] and 75% in data set [12]. The concentration at 0.5 h in data set [10] was found to be 257 ng/mL; in data set [11] it was 37 ng/mL. Besides, the Ki on Orexin receptor type 2 is 1700 nM; in data set [1] it was 61 nM.

With `O=C(c1cc(F)ccc1-n1nccn1)N1C2CCC1C(COc1ccc(F)cn1)C2` (racemic), the values for the hepatic extraction ratio in data set [2] and in data set [3] were 0.8 and 0.81, respectively. The Ki is 200 nM on Orexin receptor type 2 and 59 nM in [1].

The compound `O=C(c1nccc2[nH]cnc12)N1CCC(F)(F)[C@@H](Oc2ccc3ccccc3n2)C1` came in with an inhibition constant (Ki) in [1] of 5.2 nM.

Take `Cc1ccc(-n2nccn2)c(C(=O)N2C3CCC2C(COc2ccc(F)cn2)C3)c1` (racemic): the Activity in data set [9] was 43%; in data set [12], 49%. Moreover, the concentration at 0.5 h in data set [10] was determined as 55 ng/mL; in data set [11] it was 16 ng/mL. Moreover, the Ki at Orexin receptor type 2 is 72 nM.

On to `Cc1ccc(-c2ncccn2)c(C(=O)N2[C@@H]3CC[C@H]2[C@H](COc2ccccn2)C3)n1`, for which the hepatic extraction ratio stood at 0.82 in data set [2] and 0.61 in [3]. Further, the results for the Ki (at Orexin receptor type 2; in data set [1]) were 230 nM and 19 nM, respectively.

For the compound `Cc1ccc(-n2nccn2)c(C(=O)N2C3CCC2C(Nc2ccc(C(F)(F)F)cn2)C3)n1` (racemic), the hepatic extraction ratio was above 0.92 in data set [2] and 0.93 in data set [3]. Moreover, the Ki in data set [1] came to 75 nM.

Take `Cc1ccc(-n2nccn2)c(C(=O)N2[C@@H]3CC[C@H]2[C@H](COc2ccc(F)cn2)C3)n1`: the Activity in data set [9] was found to be 30%; in data set [12], 50%. Moreover, the results for the concentration at 0.5 h in data set [10] and in [11] were 930 ng/mL and 313 ng/mL, respectively.

In the case of `O=C(c1ccccc1-n1nccn1)N1C2CCC1C(Oc1ccc(C(F)(F)F)cn1)C2` (racemic), the values for the Ki (at Orexin receptor type 2; in data set [1]) were 2700 nM and 130 nM, respectively.

Consider `Cc1ccc(-n2nccn2)c(C(=O)N2[C@@H]3CC[C@H]2[C@H](COc2ccccn2)C3)n1`, for which the Activity in data set [9] was found to be 20%; in data set [12] it was 50%. In addition, the concentration at 0.5 h in data set [10] amounted to 118 ng/mL; in data set [11] it was 8 ng/mL.

In the case of `O=C(c1ccccc1-n1nccn1)N1[C@@H]2CC[C@H]1[C@H](Nc1cnc(C(F)(F)F)cn1)C2`, the hepatic extraction ratio in [2] is 0.31; in data set [3], below 0.3. The Ki at Orexin receptor type 2 was found to be 770 nM; in data set [1], 30 nM.

As for `O=C(c1ccccc1-n1nccn1)N1C2CCC1C(Nc1ccc(C(F)(F)F)cn1)C2` (racemic), the hepatic extraction ratio came out at 0.87 in [2] and 0.69 in data set [3]. The Ki at Orexin receptor type 2 is 1400 nM; in data set [1] it was 52 nM.

Consider `O=C(c1c(F)cccc1-c1ncccn1)N1[C@@H]2CC[C@H]1[C@H](Nc1cnc(C(F)(F)F)cn1)C2`, for which the figures for the Activity in [4], in [5] and in data set [8] were 43%, 29% and 51%, respectively. The concentration at 0.5 h was determined as 654 ng/mL in data set [6] and 1600 ng/mL in data set [7]. For the same compound, the Ki at Orexin receptor type 2 amounted to 560 nM.

In [1], `COc1ccc(C[C@H]2c3cc(OC)c(OC)cc3CCN2[C@@H](C(=O)NC(C)C)c2ccccc2)cc1OC` returned a Ki of 6 nM.

As to `O=C(c1ccccc1-n1nccn1)N1C2CCC1C(Nc1cnc(C(F)(F)F)cn1)C2` (racemic), the hepatic extraction ratio in data set [2] stood at 0.55; in [3], 0.36. The results for the Ki (at Orexin receptor type 2; in [1]) were 1250 nM and 62 nM, respectively.

As for `O=C(c1cccn2ccnc12)N1CCC(F)(F)[C@@H](Oc2ccc3ccccc3n2)C1`, the Ki on Orexin receptor type 2 was 1010 nM; in data set [1], 1.8 nM.

Consider `O=C(c1ccccc1-c1cccs1)N1C2CCC1C(COc1ccc(F)cn1)C2` (racemic), for which the values for the hepatic extraction ratio in [2] and in data set [3] were above 0.92 and above 0.95, respectively. The same compound registered a Ki at Orexin receptor type 2 of 13 nM.

`O=C(c1ccccc1-n1nccn1)N1C2CCC1C(Nc1ncc(C(F)(F)F)cn1)C2` (racemic): in [1], the affinity, expressed as Ki, was 180 nM.
